This is a sample that favours compounds with a hit; in the whole collection about 4.3% have one here.
SR-BI uptake up: enhances SR-BI lipid uptake from DiI-HDL. actives 0.096% (n = 320,000). CHO ldlA[mSR-BI] cells, DiI-HDL uptake fluorescence, 3 h; 100 = double the neutral-control signal. AID 504775. activation, % at 12.5 µM;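 active means mean replicate activation of at least 60% and every replicate at or above 60%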
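Test system: SR-BI-overexpressing, LDLR-lacking CHO cells; Medium: Ham's F12 with 0.5% BSA, HEPES 25 mM, pH 7.4; Schedule: 3 h, 37 °C; Technique: bottom-read fluorescence, 550/595 nm.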
Hep lipid drop: hepatic lipid droplet formation modulation; AML12 mouse hepatocytes, oleate lipid droplets, BODIPY imaging; inhibition, % at 6.5 µM; actives 0.4% (n = 240,000);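 active means lipid droplet intensity inhibited by at least 50%, with more than 500 cells counted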
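Assay system: AML12 hepatocytes (mouse); Probe or stimulus: oleic acid at 100 µM to induce lipid droplet formation; Dosing: compound at 6.5 µM only; Schedule: compound with oleate, overnight; Detection: fluorescence imaging, 20x objective, two fields per well; Measure: % inhibition of lipid droplet signal.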
AHR activator: activators of human aryl hydrocarbon receptor; AHR-responsive luciferase reporter cells, luminescence; activation, % at 5 µM; actives 2.5% (n = 320,000); AID 2796; in the data active means activation above about 47%
SR-BI DiI inh: blocks mouse SR-BI lipid uptake from DiI-HDL; Q61009; ldlA[mSR-BI] CHO cells, DiI-HDL uptake fluorescence, 3 h; inhibition, % at 12.5 µM; actives 0.96% (n = 320,000); AID 488896;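 active means mean replicate inhibition of at least 70% and a set share of replicates each scoring 70 or more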
Target sequence (Q61009 whole entry, looked up): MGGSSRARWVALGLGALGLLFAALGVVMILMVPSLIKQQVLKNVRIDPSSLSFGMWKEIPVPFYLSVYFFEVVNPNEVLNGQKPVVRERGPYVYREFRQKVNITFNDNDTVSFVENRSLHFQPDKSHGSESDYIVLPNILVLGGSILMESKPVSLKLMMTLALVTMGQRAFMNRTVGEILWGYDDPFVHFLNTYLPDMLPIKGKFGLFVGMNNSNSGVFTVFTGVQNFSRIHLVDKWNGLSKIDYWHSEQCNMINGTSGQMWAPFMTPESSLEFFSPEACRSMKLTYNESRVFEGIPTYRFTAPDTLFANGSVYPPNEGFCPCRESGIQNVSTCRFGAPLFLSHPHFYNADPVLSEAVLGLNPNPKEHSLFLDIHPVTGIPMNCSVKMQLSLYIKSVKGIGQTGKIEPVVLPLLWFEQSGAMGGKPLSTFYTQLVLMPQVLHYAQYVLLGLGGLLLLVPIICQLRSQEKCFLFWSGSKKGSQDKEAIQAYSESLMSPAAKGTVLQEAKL
SMARCA2 act: SMARCA2 function activation, primary screen. MG213 cells, MMTV-luciferase reporter, dexamethasone, overnight. activation, % at 9.1 µM. actives 1% (n = 370,000); in the data active means activation above about 7.8%
CR mimetic SO: lowers age-related superoxide in aged yeast cells. S. cerevisiae aged cells, superoxide DHE fluorescence; stronger effect = lower value. superoxide response (% of plate mean), % at 10 µM. actives 0.18% (n = 330,000);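 active means superoxide response under a set limit, about three screen SD below normal, cut at about 65% in these data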;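 further: yeast aged for seven days with compound at 30 °C before DHE staining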
SMARCA2 act conf: confirmation of SMARCA2 (BRM) function activators; shares compounds with SMARCA2 act; MG213 cells, MMTV-luciferase with dexamethasone, luminescence, overnight; MG213 cells expressing E1A, Rb sequestered; DMSO wells 0%, reference activator 100%; activation, % at 9.1 µM; actives 30% (n = 3,500);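 active means activation above its plate's cutoff, the mean activation of tested wells plus 3 SD, cut at about 7.9% in these data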
GAL4-VP16 Luc: counter-screen for SMARCA2 activators: GAL4-VP16 luciferase reporter activation | shares compounds with SMARCA2 act | HEK293 GAL4-VP16 pG5luc reporter, luciferase luminescence; scaled: DMSO wells 0%, SAHA wells 100% | activation, % at 9.1 µM | actives 41% (n = 3,500) | AID 686939;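 active means activation above the solvent-only control well mean plus 3 SD, averaged across control plates, cut at about 5.2% in these data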
Numbers stand for hits; i = inactive; nt = no result given.

SMILES	SR-BI uptake up	Hep lipid drop	AHR activator	SR-BI DiI inh	SMARCA2 act	CR mimetic SO	SMARCA2 act conf	GAL4-VP16 Luc
Cc1ccc(C(=O)c2sc3nc4c(cc3c2N)CCC4)cc1	i	i	i	i	9.1	i	8.4	8.3
Cc1cccc(C(=O)Nc2nc3ncccn3c2-c2ccc(F)c(F)c2)c1	nt	nt	nt	nt	i	nt	nt	nt
Nc1ccc(S(=O)(=O)NN=CC=Cc2ccccc2[N+](=O)[O-])cc1	i	nt	nt	i	i	nt	nt	nt
Cc1ccc2nc(NC(=O)c3cc(-c4ccco4)nc4ccccc34)sc2c1	i	i	i	i	i	i	nt	nt
CCCOC(=O)CC1C(=O)NCCN1Cc1ccccc1C (stereo unspecified)	i	nt	i	i	9.5	i	i	i
COc1ccc(/C=N/Nc2nccnc2Cl)cc1	i	i	i	i	8.7	i	i	12
CN(C)C(=O)N1CCN(C(=O)[C@H]2O[C@@H](n3ccc(N)nc3=O)[C@H](O)[C@@H]2O)CC1	nt	nt	nt	nt	i	nt	nt	nt
CCOc1ccc(OCc2cccc(C(=O)Nc3ccc(CN4CCCCC4)cc3)c2)cc1	i	i	i	i	12	i	14	10
Clc1ccc(-c2nc3ccc(Cl)cn3c2Cc2ccsc2)cc1	nt	nt	nt	nt	11	nt	8.9	i
COC(=O)c1ccc(/C=N/n2c(C)nc3ccccc3c2=O)cc1	i	i	i	i	i	i	nt	nt
Cc1cc(C)cc(OCC(=O)NN2Cc3ccccc3C2=N)c1	i	i	i	i	i	i	nt	nt
CCOC(=O)[C@]12CCCCC/C=C\1N(Cc1ccc(OC)cc1)C(=O)[C@H]2CC(=O)NCCCCc1ccccc1	nt	nt	nt	nt	i	nt	nt	nt
CC(=O)NC1CCCCN(C)C1=O (stereo unspecified)	nt	nt	nt	nt	i	nt	nt	nt
Nc1nc(Nc2ccccc2)sc1C(=O)c1ccccc1	i	i	i	i	11	i	12	8.1
COc1ccc2c(c1)[nH]c1c(=O)n(Cc3ccncc3)cnc12	i	i	i	i	8.6	i	i	i
O=C(CSc1nnc(-c2ccc(Cl)cc2)n1-c1ccccc1)Nc1ccc2c(c1)OCCO2	nt	nt	nt	nt	i	nt	nt	nt
CN(C)/C=N/c1nc2ccc3c(c2s1)CCCC3	i	nt	63	i	15	i	18	13
COc1ccc2nc(N3C(=O)CNC3=S)sc2c1	i	i	i	i	8.6	i	14	10
Cc1c(C(N)=O)sc2nc(-c3ccccc3)cn12	i	nt	i	i	9.9	i	i	13
COc1ccc2oc(=Nc3ccccc3)c(-c3nc4ccccc4[nH]3)cc2c1	i	i	i	i	11	i	i	9.8
Nc1nnc(CC(=O)N/N=C/c2ccc(-c3cccc(C(=O)O)c3)o2)s1	i	nt	i	i	i	i	nt	nt
COC(=O)c1ccc(NC(=O)c2c(Br)cnn2C)cc1	i	nt	i	i	i	i	nt	nt
Cc1ccccc1NC(=O)/C(C#N)=C/c1ccc[nH]1	i	i	nt	i	9.5	i	i	5.3
CSc1ccc(-c2cc(=O)c3ccccc3o2)cc1	i	i	i	i	12	i	i	12
COC(=O)c1cc2c(c3c4cc(F)ccc4n(S(=O)(=O)c4cccc(C)c4)c13)C(=O)N(Cc1ccccc1OC)C2	nt	nt	nt	nt	i	nt	nt	nt
NC(=O)c1cc([N+](=O)[O-])c(Cl)cc1NCc1ccncc1	i	nt	i	i	i	i	nt	nt
N#CCCN(CCCN1CCOCC1)CN1C(=O)c2ccccc2C1=O	nt	nt	nt	nt	8.1	nt	i	i
Cc1ccccc1Cn1c([N+](=O)[O-])cnc1C	i	i	i	i	9.9	i	i	i
O=C(Nc1nc(=O)c2ccccc2s1)c1ccc(F)cc1	i	i	i	i	19	i	8.1	8.0
C/C(=N\Nc1ccccn1)c1ccc(C(C)C)cc1	i	i	i	i	i	i	nt	nt
